For one series, the system named is Ba/F3 Bcr-Abl^T315I. Nature of the series: Antiproliferation cell assay. Type of series: cell-based. To be noted: Mus musculus, BaF3, 72 h, read-out: Cellular inhibition IC50 Ba/F3 Bcr-Abl^T315I.
Another series addresses Bcr-Abl^WT (Homo sapiens, UniProt P00519+P11274). The experiment in a line: Western blot degradation study in K562 cells. Type of series: cell-based.
A further series relates to Ba/F3 Bcr-Abl^WT. Nature of the series: Antiproliferation cell assay. The class given is cell-based. Particulars: Mus musculus, BaF3, 72 h, read-out: Cellular inhibition IC50 Ba/F3 Bcr-Abl^WT.
A further series concerns K562. Nature of the series: Antiproliferation cell assay. The class given is cell-based, human. Particulars: Homo sapiens, K562, 72 h, read-out: Cellular inhibition IC50 K562. The procedure, abridged:
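K562 (ATCC) cells were grown in RPMI-1640 with 10% FBS, penicillin, streptomycin and 2 mmol/L glutamine at 37 °C in humidified CO2. Log-phase cells were seeded at ~3000/well, rested overnight, then exposed to test compound or vehicle for 72 h (10 mmol/L DMSO stocks). CCK-8 was read as OD450−OD650, with viability normalised to no-cell blank and vehicle wells. IC50 came from concentration–response curve fitting, mean ± SD.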

For the next series, the target named is Bcr-Abl^T315I (Homo sapiens, UniProt P00519+P11274, T315I). Nature of the series: Western blot degradation study in Ba/F3 cells expressed Bcr-Abl^T315I. To be noted: for DR against Ba/F3 Bcr-Abl^T315I (%) 100 nmol/L / DR against Ba/F3 Bcr-Abl^T315I (%) 300 nmol/L: 24 h treatment, Western blot. Type of series: cell-based.
Series [1] can be described thus: Pharmacokinetics in mice, single i.p. injection. Type of series: in vivo, ICR mice. To be noted: 20 mg/kg.
Series [2] deals with Ba/F3 Bcr-Abl^T315I xenograft. Nature of the series: In vivo antitumor efficacy, Ba/F3 Bcr-Abl^T315I xenograft model. Details: species or system CB17-SCID mice. The procedure, abridged: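 Ba/F3 Bcr-AblT315I cells in normal saline were implanted s.c. in the right flank of CB17-SCID mice (2 × 10^6 cells/0.1 mL). Mice were randomised at mean tumour volume 100–200 mm3 and dosed i.p. every two days at 10 or 20 mg/kg. Vehicle was 5% DMSO + 10% solutol + 85% saline. Body weight and tumour volume (L × W²/2) were recorded every two days. Terminal tumours were formalin-fixed, paraffin-sectioned and TUNEL-stained.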

The target of series [3] is Bcr-Abl^T315I / CRBN E3 ligase (UniProt P00519+P11274+Q8C7D2, T315I). The experiment in a line: Co-immunoprecipitation in Ba/F3 Bcr-Abl^T315I cells. Type of series: cell-based. To be noted: 24 h treatment. A digest of the protocol: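 After 24 h exposure to a range of test compound concentrations, cells were lysed on ice in RIPA with protease and phosphatase inhibitors. Protein was BCA-quantified and equalised; ~4/5 of each lysate went to IP and the rest served as input. Anti-c-Abl antibody was added overnight at 4 °C, then protein A+G agarose for 2 h at 4 °C. Beads were washed five times in RIPA without inhibitors, and complexes were immunoblotted for CRBN.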

“Also recorded” adds a separate entry of the source. Some results are limits rather than exact numbers.

Turning to `Cc1ccc(C(=O)Nc2ccc(CN3CCN(CCOCCOCCC(=O)Nc4cccc5c4C(=O)N(C4CCC(=O)NC4=O)C5=O)CC3)c(C(F)(F)F)c2)cc1C#Cc1cnc2[nH]ncc2c1` (stereo not drawn) [compound 7a, 3-((1H-Pyrazolo[3,4-b]pyridin-5-yl)ethynyl)-N-(4-((4-(2-(2-(3-((2-(2,6-dioxopiperidin-3-yl)-1,3-dioxoisoindolin-4-yl)amino)-3-oxopropoxy)ethoxy)ethyl)piperazin-1-yl)methyl)-3-(trifluoromethyl)phenyl)-4-methylbenzamide], the IC50 with Ba/F3 Bcr-Abl^T315I turned out to be 83.2 ± 27.8 nM; in the series on Ba/F3 Bcr-Abl^WT, 10 ± 2.1 nM; with K562 it was 7.9 ± 5.2 nM. Also, on Bcr-Abl^WT (24 h treatment (data not shown)), the “degradation on K562 cells expressing Bcr-Abl” value is “does not exhibit obvious degradation”. Besides, the “DR against Ba/F3 Bcr-Abl^T315I (%) 100 nmol/L” value (“DR … (%) 100 nmol/L” below) at Bcr-Abl^T315I (100 nmol/L) is −15.35%. At Bcr-Abl^T315I, the “DR against Ba/F3 Bcr-Abl^T315I (%) 300 nmol/L” value (“DR … (%) 300 nmol/L” for short) worked out at 39.01%. In addition, on Bcr-Abl^T315I (DR at 300 nmol/L), the “degradation potency relative to GZD824” value was 2 fold.
Turning to `Cc1ccc(C(=O)Nc2ccc(CN3CCN(CCOCCOCCNC(=O)[C@H](CC(C)C)NC(=O)[C@@H](O)[C@H](N)Cc4ccccc4)CC3)c(C(F)(F)F)c2)cc1C#Cc1cnc2[nH]ncc2c1` [7e, 3-((1H-Pyrazolo[3,4-b]pyridin-5-yl)ethynyl)-N-(4-((4-((11S,14S,15R)-15-amino-14-hydroxy-11-isobutyl-10,13-dioxo-16-phenyl-3,6-dioxa-9,12-diazahexadecyl)piperazin-1-yl)methyl)-3-(trifluoromethyl)phenyl)-4-methylbenzamide], the IC50 in the series with Ba/F3 Bcr-Abl^T315I was determined as 2310 ± 424 nM; with Ba/F3 Bcr-Abl^WT, 240 ± 75.4 nM; in the series on K562, 58.6 ± 11.4 nM. Further, the “DR … (%) 100 nmol/L” value at Bcr-Abl^T315I (100 nmol/L) was −14.92%. For the same molecule, the “DR … (%) 300 nmol/L” value on Bcr-Abl^T315I is recorded as 11.17%.
As to `Cc1ccc(C(=O)Nc2ccc(CN3CCN(CCCCCCC(=O)Nc4cccc5c4C(=O)N(C4CCC(=O)NC4=O)C5=O)CC3)c(C(F)(F)F)c2)cc1C#Cc1cnc2[nH]ncc2c1` (stereo not drawn) [compound 7o, 3-((1H-Pyrazolo[3,4-b]pyridin-5-yl)ethynyl)-N-(4-((4-(7-((2-(2,6-dioxopiperidin-3-yl)-1,3-dioxoisoindolin-4-yl)amino)-7-oxoheptyl)piperazin-1-yl)methyl)-3-(trifluoromethyl)phenyl)-4-methylbenzamide], the IC50 with Ba/F3 Bcr-Abl^T315I was 26.8 ± 9.7 nM; in the series with Ba/F3 Bcr-Abl^WT, 4.2 ± 0.2 nM; in the series with K562, 7.7 ± 1.8 nM. Moreover, in series [1], the “plasma concentration over time” value was “high plasma concentrations maintained over 48 h”. For the same molecule, the “treatment time after which Bcr-Abl^WT was substantially reduced in K562 cells” value at Bcr-Abl^WT (100 nmol/L, time-course) was 36 h. Further, in series [2] (20 mg/kg, i.p., q2d, 10 consecutive days), the “tumor growth inhibition (TGI)” value is reported as 90.8%. The “body weight loss relative to the vehicle matched controls” value in series [2] (20 mg/kg, i.p., q2d, during the treatment) is recorded as less than 5%. Also, the mortality result in series [2] (during the treatment) is on record as “no mortality”. The “tumor growth (in words)” value in series [2] (i.p., once every two days) was “substantial tumor regression; also recorded: suppresses the growth”. In addition, in series [2] (mouse, in vivo), the “apoptosis in xenograft tumor (TUNEL)” value is listed as “induced apoptosis”. For the same molecule, in series [3], the “mechanism of Bcr-Abl^T315I degradation (Co-IP)” value is on record as “mediated by CRBN E3 ubiquitin pathway”. For the same molecule, at Bcr-Abl^T315I (100 nmol/L), the “DR … (%) 100 nmol/L” value turned out to be 69.89%. Also, the “treatment time after which Bcr-Abl^T315I protein level was substantially reduced” value on Bcr-Abl^T315I (100 nmol/L, time-course) amounted to 6 h. Besides, the “DR … (%) 300 nmol/L” value on Bcr-Abl^T315I is listed as 94.23%. On Bcr-Abl^T315I (20 μmol/L MG132, then 7o 24 h at 100 and 300 nmol/L), the “Bcr-Abl^T315I degradation after preincubation with proteasome inhibitor MG132” value was “successfully rescue”. For the same molecule, the “treatment time of maximum degradation” value at Bcr-Abl^T315I (Ba/F3 Bcr-Abl^T315I, time-course) stood at 24 h.
Consider `Cc1ccc(C(=O)Nc2ccc(CN3CCN(CCOCCOCCOCCOCCOCCOCCC(=O)Nc4cccc5c4C(=O)N(C4CCC(=O)NC4=O)C5=O)CC3)c(C(F)(F)F)c2)cc1C#Cc1cnc2[nH]ncc2c1` (stereo not drawn) [7k, 1-(4-(4-(3-((1H-Pyrazolo[3,4-b]pyridin-5-yl)ethynyl)-4-methylbenzamido)-2-(trifluoromethyl)benzyl)piperazin-1-yl)-N-(2-(2,6-dioxopiperidin-3-yl)-1,3-dioxoisoindolin-4-yl)-3,6,9,12,15,18-hexaoxahenicosan-21-amide], for which the IC50 in the series on Ba/F3 Bcr-Abl^T315I is 306 ± 69.3 nM; in the series with Ba/F3 Bcr-Abl^WT, 107 ± 24.9 nM; in the series with K562, 10.5 ± 0.5 nM. On Bcr-Abl^T315I (100 nmol/L), the “DR … (%) 100 nmol/L” value was found to be 19.38%. For the same molecule, the “DR … (%) 300 nmol/L” value on Bcr-Abl^T315I amounted to 25.53%.
As to `Cc1ccc(C(=O)Nc2ccc(CN3CCN(CCCCCCCCC(=O)Nc4cccc5c4C(=O)N(C4CCC(=O)NC4=O)C5=O)CC3)c(C(F)(F)F)c2)cc1C#Cc1cnc2[nH]ncc2c1` (stereo not drawn) [7p, 3-((1H-Pyrazolo[3,4-b]pyridin-5-yl)ethynyl)-N-(4-((4-(9-((2-(2,6-dioxopiperidin-3-yl)-1,3-dioxoisoindolin-4-yl)amino)-9-oxononyl)piperazin-1-yl)methyl)-3-(trifluoromethyl)phenyl)-4-methylbenzamide], the IC50 in the series on Ba/F3 Bcr-Abl^T315I was 21.8 ± 8.3 nM; in the series with Ba/F3 Bcr-Abl^WT, 4.5 nM; with K562, 14 ± 4.5 nM. In addition, the “DR … (%) 100 nmol/L” value at Bcr-Abl^T315I (100 nmol/L) was found to be 3.61%. The “DR … (%) 300 nmol/L” value on Bcr-Abl^T315I turned out to be 63.47%.
The like results for `Cc1ccc(C(=O)Nc2ccc(CN3CCN(CCOCCOCCC(=O)NC45CC6CC(CC(C6)C4)C5)CC3)c(C(F)(F)F)c2)cc1C#Cc1cnc2[nH]ncc2c1` [7f, 3-((1H-Pyrazolo[3,4-b]pyridin-5-yl)ethynyl)-N-(4-((4-(2-(2-(3-(adamantan-1-ylamino)-3-oxopropoxy)ethoxy)ethyl)piperazin-1-yl)methyl)-3-(trifluoromethyl)phenyl)-4-methylbenzamide] were, in that order, greater than 10000 nM, greater than 10000 nM, greater than 10000 nM, −5.26% and 11.72%.
In the case of `Cc1ccc(C(=O)Nc2ccc(CN3CCN(CCOCCOCCOCCOCCOCCC(=O)Nc4cccc5c4C(=O)N(C4CCC(=O)NC4=O)C5=O)CC3)c(C(F)(F)F)c2)cc1C#Cc1cnc2[nH]ncc2c1` (stereo not drawn) [7j, 1-(4-(4-(3-((1H-Pyrazolo[3,4-b]pyridin-5-yl)ethynyl)-4-methylbenzamido)-2-(trifluoromethyl)benzyl)piperazin-1-yl)-N-(2-(2,6-dioxopiperidin-3-yl)-1,3-dioxoisoindolin-4-yl)-3,6,9,12,15-pentaoxaoctadecan-18-amide], the results for the IC50 with Ba/F3 Bcr-Abl^T315I, in the series on Ba/F3 Bcr-Abl^WT and in the series with K562 were 60.1 ± 0.3 nM, 14.3 ± 0.3 nM and 2.8 ± 0.4 nM, respectively. Further, the “DR … (%) 100 nmol/L” value at Bcr-Abl^T315I (100 nmol/L) is reported as −23.27%. Besides, the “DR … (%) 300 nmol/L” value on Bcr-Abl^T315I is reported as 21.17%.
As to `Cc1ccc(C(=O)Nc2ccc(CN3CCN(CCCCC(=O)Nc4cccc5c4C(=O)N(C4CCC(=O)NC4=O)C5=O)CC3)c(C(F)(F)F)c2)cc1C#Cc1cnc2[nH]ncc2c1` (stereo not drawn) [7m, 3-((1H-Pyrazolo[3,4-b]pyridin-5-yl)ethynyl)-N-(4-((4-(5-((2-(2,6-dioxopiperidin-3-yl)-1,3-dioxoisoindolin-4-yl)amino)-5-oxopentyl)piperazin-1-yl)methyl)-3-(trifluoromethyl)phenyl)-4-methylbenzamide], the IC50 was found to be 25 ± 10.4 nM in the series with Ba/F3 Bcr-Abl^T315I, 4.3 ± 0.1 nM in the series with Ba/F3 Bcr-Abl^WT and 3 ± 1.2 nM in the series on K562. Besides, the “DR … (%) 100 nmol/L” value on Bcr-Abl^T315I (100 nmol/L) is 49.84%. The “DR … (%) 300 nmol/L” value at Bcr-Abl^T315I stood at 48.67%.
Turning to `Cc1ccc(C(=O)Nc2ccc(CN3CCN(CCCCCC(=O)Nc4cccc5c4C(=O)N(C4CCC(=O)NC4=O)C5=O)CC3)c(C(F)(F)F)c2)cc1C#Cc1cnc2[nH]ncc2c1` (stereo not drawn) [7n, 3-((1H-Pyrazolo[3,4-b]pyridin-5-yl)ethynyl)-N-(4-((4-(6-((2-(2,6-dioxopiperidin-3-yl)-1,3-dioxoisoindolin-4-yl)amino)-6-oxohexyl)piperazin-1-yl)methyl)-3-(trifluoromethyl)phenyl)-4-methylbenzamide], the IC50 was 33.4 ± 1.6 nM with Ba/F3 Bcr-Abl^T315I, 4.2 ± 0.3 nM in the series on Ba/F3 Bcr-Abl^WT and 2.1 ± 0.1 nM in the series with K562. The “DR … (%) 100 nmol/L” value at Bcr-Abl^T315I (100 nmol/L) was 21.64%. For the same molecule, at Bcr-Abl^T315I, the “DR … (%) 300 nmol/L” value is 30.39%.
As to `Cc1ccc(C(=O)Nc2ccc(CN3CCN(CCOCCOCCC(=O)Nc4cccc5c4CN(C4CCC(=O)NC4=O)C5=O)CC3)c(C(F)(F)F)c2)cc1C#Cc1cnc2[nH]ncc2c1` (stereo not drawn) [7b, 3-((1H-Pyrazolo[3,4-b]pyridin-5-yl)ethynyl)-N-(4-((4-(2-(2-(3-((2-(2,6-dioxopiperidin-3-yl)-1-oxoisoindolin-4-yl)amino)-3-oxopropoxy)ethoxy)ethyl)piperazin-1-yl)methyl)-3-(trifluoromethyl)phenyl)-4-methylbenzamide], the IC50 in the series on Ba/F3 Bcr-Abl^T315I worked out at 287 ± 23 nM; in the series on Ba/F3 Bcr-Abl^WT it was 65.3 ± 30.2 nM; with K562, 4 ± 0.6 nM. Besides, at Bcr-Abl^T315I (100 nmol/L), the “DR … (%) 100 nmol/L” value was −9.18%. The “DR … (%) 300 nmol/L” value on Bcr-Abl^T315I is −4.21%.

These data come from paper PMC8148061 (Acta Pharmaceutica Sinica. B, 2020).
